Activity calls are given as the source filed them. No cut-off for these calls is given here.
How the values were obtained:
[1] = test system: Raji; assay: Increase in ubiquitinated protein p27 level in leukemia Raji B cells after 4 hrs; format: functional, Homo sapiens; conditions: for Activity: Homo sapiens, TDE = time-dependent effect
Method in brief: (§1)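 Raji B cells (RPMI, 10% FBS, 37 °C, 5% CO2) exposed to DMSO solvent or 25 μM compound for 4 or 24 h. Whole cell extracts immunoblotted with antibodies to IκB-α, p27, Bax and ubiquitin, with actin as loading control, and quantified by densitometry.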

[2] = test system: Raji; assay: Increase in ubiquitinated protein bax level in leukemia Raji B cells after 4 hrs; format: functional, Homo sapiens; conditions: for Activity: Homo sapiens, TDE = time-dependent effect; method in brief: as §1
[3] = test system: Raji; assay: Increase in ubiquitinated protein IkBalpha level in leukemia Raji B cells after 4 hrs; format: functional, Homo sapiens; conditions: for Activity: Homo sapiens; method in brief: as §1
[4] = test system: 20S proteasome (Oryctolagus cuniculus); assay: Inhibition of chymotrypsin like activity of 20S proteasome at 50 uM
[5] = test system: Raji; assay: Increase in cell death in leukemia Raji B cells at 25 um after 24 hrs; format: functional, Homo sapiens
Method in brief: (§2)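 Raji B leukaemia cells grown in RPMI with 10% FBS, penicillin and streptomycin at 37 °C under 5% CO2. Treated with 25 μM compound or DMSO solvent for 24 h. Death scored by trypan blue dye exclusion: blue cells and cells with apoptotic morphology (shrinking, blebbing) on phase-contrast microscopy counted as dead.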

[6] = test system: Raji; assay: Increase in ubiquitinated protein IkBalpha level in leukemia Raji B cells after 24 hrs; format: functional, cell-based; conditions: Homo sapiens; method in brief: as §1
[7] = test system: Raji; assay: Inhibition of chymotrypsin like activity of 20S proteasome in leukemia Raji B cells at 25 uM after 24 hrs; format: cell-based; conditions: Homo sapiens
Method in brief: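 Raji B cells dosed at 25 μM for 4 or 24 h, then harvested and lysed. Whole cell extract (10 μg) incubated with Suc-Leu-Leu-Val-Tyr-AMC (40 μM) in 50 mM Tris-HCl pH 8 at 37 °C for 2.5 h. Released AMC read at ex 380/em 460 nm.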

[8] = test system: Raji; assay: Increase in ubiquitinated protein bax level in leukemia Raji B cells after 24 hrs; format: functional, cell-based; conditions: Homo sapiens; method in brief: as §1
[9] = test system: Raji; assay: Induction of apoptosis in leukemia Raji B cells assessed as PARP1 ceavage after 24 hrs; format: functional, cell-based; conditions: Homo sapiens
Method in brief: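 Raji B cells were treated with DMSO or 25 μM compound for 4 or 24 h. Whole cell extracts were immunoblotted with a polyclonal anti-PARP antibody to detect apoptosis-specific PARP cleavage, with densitometric quantification.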

[10] = test system: Raji; assay: Increase in ubiquitinated protein p27 level in leukemia Raji B cells after 24 hrs; format: functional, cell-based; conditions: Homo sapiens; method in brief: as §1
[11] = test system: Raji; assay: Effect on apoptosis in leukemia Raji B cells assessed as increase in caspase 3 activation after 24 hrs; format: functional, Homo sapiens
Method in brief: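 Raji B cells (RPMI, 10% FBS, 37 °C, 5% CO2) given 25 μM compound for 4 or 24 h, then harvested and lysed. Lysates incubated with Ac-DEVD-AMC (40 μM) for 2.5 h; caspase-3 activity read from fluorogenic substrate cleavage.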

[12] = Inhibition of chymotrypsin like activity of 20S proteasome; design: species or system Homo sapiens
Method in brief: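 Purified rabbit 20S proteasome (35 ng) incubated with the fluorogenic substrate Suc-Leu-Leu-Val-Tyr-AMC (40 μM), with or without compound. Chymotrypsin-like activity was read as substrate hydrolysis.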

[13] = test system: Raji; assay: Inhibition of chymotrypsin like activity of 20S proteasome in leukemia Raji B cells at 25 uM after 4 hrs; format: cell-based; conditions: Homo sapiens
Method in brief: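 Raji B cells treated with 25 μM compound for 4 h, then harvested and lysed. Whole-cell extract (10 μg) incubated with 40 μM Suc-Leu-Leu-Val-Tyr-AMC in 50 mM Tris-HCl pH 8 at 37 °C for 2.5 h. Free AMC read by fluorescence at 380 nm excitation and 460 nm emission.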

[14] = test system: Raji; assay: Induction of cell death in leukemia Raji B cells at 25 uM after 24 hrs; format: functional, Homo sapiens; method in brief: as §2

Row | SMILES | Fold change [1] | Fold change [2] | inhibition [4] [%] | Fold change [5] | Activity [6] | inhibition [7] [%] | Activity [8] | Activity [9] | Activity [10] | Fold change [11] | IC50 [12] [nM] | Activity [1] | Activity [2] | Activity ([3]; TDE = time-dependent effect) | Activity [14] [%] | other results
1 | CC(=O)Oc1cc(OC(C)=O)c2c(c1)O[C@H](c1cc(OC(C)=O)c(OC(C)=O)c(OC(C)=O)c1)[C@H](OC(=O)c1ccc(NC(=O)OC(C)(C)C)cc1)C2 | 2.1 | 3.5 | < 20 | 5 | Active | 65 | Active | Active | Active | 5.5 |  |  |  |  |  | Fold change [3]: 1.4
2 | CC(=O)Oc1cc(OC(C)=O)c2c(c1)O[C@H](c1cc(OC(C)=O)c(OC(C)=O)c(OC(C)=O)c1)[C@H](OC(=O)c1cc(OC(C)=O)c(OC(C)=O)c(OC(C)=O)c1)C2 |  |  | < 20 |  |  |  |  |  |  |  |  |  |  |  |  | 
3 | O=C(O[C@@H]1Cc2c(O)cc(O)cc2O[C@@H]1c1cc(O)c(O)c(O)c1)c1cc(O)c(O)c(O)c1 [EPIGALOCATECHIN GALLATE] |  |  |  |  |  | 10 |  |  |  |  | 200 |  |  |  |  | inhibition [13]: 4%
4 | CC(=O)Oc1cc(OC(C)=O)c2c(c1)O[C@H](c1cc(OC(C)=O)c(OC(C)=O)c(OC(C)=O)c1)[C@H](OC(=O)c1ccc(N)cc1)C2 | 2 | 3.3 | < 20 | 3.5 | Active | 39 | Active | Active | Active | 4.7 |  |  |  |  |  | Activity [3]: inactive
5 | Nc1ccc(C(=O)O[C@@H]2Cc3c(O)cc(O)cc3O[C@@H]2c2cc(O)c(O)c(O)c2)cc1 |  |  |  |  |  |  |  |  |  |  | 840 | tde | tde | tde | 10 | 
6 | CC(C)(C)OC(=O)Nc1ccc(C(=O)O[C@@H]2Cc3c(O)cc(O)cc3O[C@@H]2c2cc(O)c(O)c(O)c2)cc1 |  |  |  |  |  |  |  |  |  |  | 3850 | tde | tde | tde | 10 | 

Source: ChEMBL document CHEMBL1149605, “A para-amino substituent on the D-ring of green tea polyphenol epigallocatechin-3-gallate as a novel proteasome inhibitor and cancer cell apoptosis inducer” (Bioorg Med Chem, 2007)
